For series [1], the target named is T1, 5-hydroxytryptamine receptor 1A (Homo sapiens, UniProt P08908).
T1 sequence (P08908 whole entry): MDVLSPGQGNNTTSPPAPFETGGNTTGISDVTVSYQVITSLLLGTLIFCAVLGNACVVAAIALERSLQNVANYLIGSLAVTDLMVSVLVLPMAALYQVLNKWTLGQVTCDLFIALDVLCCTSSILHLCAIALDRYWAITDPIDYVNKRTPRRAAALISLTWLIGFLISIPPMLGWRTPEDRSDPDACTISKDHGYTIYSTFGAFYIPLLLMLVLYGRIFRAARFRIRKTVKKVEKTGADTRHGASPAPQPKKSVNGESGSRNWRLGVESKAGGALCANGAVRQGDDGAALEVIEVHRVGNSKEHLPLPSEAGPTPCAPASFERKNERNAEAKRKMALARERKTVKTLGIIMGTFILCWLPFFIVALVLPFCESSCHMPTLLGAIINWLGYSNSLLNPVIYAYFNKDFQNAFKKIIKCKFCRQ
In words: (§1) Displacement of [3H]8OHDPAT from human 5HT1A receptor. Summed up: (§2)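 Radioligand competition binding on cloned human receptor membranes: [3H]8-OH-DPAT for 5-HT1A; CHO-cell D2L membranes with [3H]spiperone. Membranes plus radioligand with or without varying compound concentrations. Bound and free separated by vacuum filtration; bound counted by liquid scintillation. Concentration–percent inhibition of specific binding fit by nonlinear regression to IC50.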
(In a radioligand displacement assay an active substance lowers the binding of a labelled ligand.)

Series [2] addresses T2, Alpha-1A adrenergic receptor (Rattus norvegicus, UniProt P43140).
T2 sequence (P43140 whole entry): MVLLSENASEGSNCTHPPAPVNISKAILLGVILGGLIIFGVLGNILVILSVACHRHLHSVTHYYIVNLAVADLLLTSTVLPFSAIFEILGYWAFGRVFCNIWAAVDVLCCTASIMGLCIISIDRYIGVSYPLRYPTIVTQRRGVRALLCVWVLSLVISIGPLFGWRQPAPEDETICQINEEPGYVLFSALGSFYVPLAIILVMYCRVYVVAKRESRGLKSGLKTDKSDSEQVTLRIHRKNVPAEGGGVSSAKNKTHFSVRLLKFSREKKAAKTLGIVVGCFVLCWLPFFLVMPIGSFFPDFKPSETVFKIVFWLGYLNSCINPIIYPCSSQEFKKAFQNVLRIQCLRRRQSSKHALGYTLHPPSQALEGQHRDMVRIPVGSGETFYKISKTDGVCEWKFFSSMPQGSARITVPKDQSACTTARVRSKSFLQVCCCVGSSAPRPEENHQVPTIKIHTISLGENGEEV
In words: Displacement of [3H]prazosin from rat adrenergic alpha1A receptor expressed in fibroblast cells. The series is classed as cell-based. The method, boiled down: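 Cloned rat alpha1a receptor in fibroblast cell membranes; [3H]prazosin as radioligand, incubated with or without a range of compound concentrations. Filtration under vacuum removed free label; bound measured by liquid scintillation counting. Percent inhibition of specific binding vs concentration fit by nonlinear regression for IC50.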

Series [3] addresses Voltage-gated inwardly rectifying potassium channel KCNH2 (Homo sapiens, UniProt Q12809). The series can be described thus: Displacement of [3H]dofetilide from human ERG channel expressed in HEK293 cells. The format is cell-based.
In series [4] the target is T3, 5-hydroxytryptamine receptor 1A (Homo sapiens) (UniProt P08908).
T3 sequence (whole entry): T1 sequence (P08908 whole entry)
The series is described as §1. Summed up: as §2

For series [5], the target named is T4, D(2) dopamine receptor (Homo sapiens, UniProt P14416). The series can be described thus: Displacement of [3H]spiperone from human D2L receptor expressed in CHO cells. The format is cell-based. The method, boiled down: as §2
T4 sequence (P14416 whole entry): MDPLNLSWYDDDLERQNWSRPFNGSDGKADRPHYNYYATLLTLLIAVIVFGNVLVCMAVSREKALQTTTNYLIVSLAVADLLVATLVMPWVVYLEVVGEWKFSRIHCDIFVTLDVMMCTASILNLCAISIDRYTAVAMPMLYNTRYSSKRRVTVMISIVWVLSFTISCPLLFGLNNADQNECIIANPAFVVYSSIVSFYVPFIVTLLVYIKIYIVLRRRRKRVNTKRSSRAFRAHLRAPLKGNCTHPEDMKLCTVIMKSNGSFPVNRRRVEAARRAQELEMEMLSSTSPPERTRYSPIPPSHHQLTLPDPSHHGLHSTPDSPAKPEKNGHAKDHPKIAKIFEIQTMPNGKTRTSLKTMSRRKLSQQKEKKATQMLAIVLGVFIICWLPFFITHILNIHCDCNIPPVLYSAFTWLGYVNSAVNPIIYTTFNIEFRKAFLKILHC
Series [6] deals with 5-hydroxytryptamine receptor 2A (Homo sapiens, UniProt P28223). The series can be described thus: Displacement of [3H]ketanserin from human 5HT2A receptor expressed in Swiss 3T3 cells. The format is cell-based. Summed up: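 Membranes from Swiss 3T3 cells expressing human 5-HT2A, labeled with [3H]ketanserin, incubated with or without varying compound concentrations. Vacuum filtration separated unbound label; bound label read by liquid scintillation. IC50 from nonlinear-regression fit of concentration vs percent inhibition of specific binding. Ki reported as geometric mean of at least three experiments.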
Chain of 5-hydroxytryptamine receptor 2A (P28223 whole entry): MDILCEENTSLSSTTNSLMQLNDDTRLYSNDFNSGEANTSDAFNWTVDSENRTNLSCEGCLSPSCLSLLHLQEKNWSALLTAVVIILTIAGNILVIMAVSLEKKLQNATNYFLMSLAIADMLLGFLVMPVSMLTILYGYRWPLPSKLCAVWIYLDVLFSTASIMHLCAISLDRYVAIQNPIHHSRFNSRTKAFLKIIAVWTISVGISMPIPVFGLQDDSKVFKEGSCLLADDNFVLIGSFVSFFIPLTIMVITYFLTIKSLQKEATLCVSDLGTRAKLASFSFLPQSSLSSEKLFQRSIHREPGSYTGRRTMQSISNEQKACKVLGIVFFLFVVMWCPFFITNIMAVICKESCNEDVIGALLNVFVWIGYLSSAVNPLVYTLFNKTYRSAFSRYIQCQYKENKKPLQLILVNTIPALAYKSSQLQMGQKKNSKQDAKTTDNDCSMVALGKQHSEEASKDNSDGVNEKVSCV

For series [7], the target named is T4, D(2) dopamine receptor. In words: Displacement of [3H]spiperone from human D2L receptor expressed in CHO cells at 100 nM. The format is cell-based.

By Ki is commonly meant the dissociation constant of the complex between target and ligand, obtained from inhibition or displacement. Low readings indicate tighter binding, high ones weaker binding.

Chain of Voltage-gated inwardly rectifying potassium channel KCNH2 (Q12809 whole entry): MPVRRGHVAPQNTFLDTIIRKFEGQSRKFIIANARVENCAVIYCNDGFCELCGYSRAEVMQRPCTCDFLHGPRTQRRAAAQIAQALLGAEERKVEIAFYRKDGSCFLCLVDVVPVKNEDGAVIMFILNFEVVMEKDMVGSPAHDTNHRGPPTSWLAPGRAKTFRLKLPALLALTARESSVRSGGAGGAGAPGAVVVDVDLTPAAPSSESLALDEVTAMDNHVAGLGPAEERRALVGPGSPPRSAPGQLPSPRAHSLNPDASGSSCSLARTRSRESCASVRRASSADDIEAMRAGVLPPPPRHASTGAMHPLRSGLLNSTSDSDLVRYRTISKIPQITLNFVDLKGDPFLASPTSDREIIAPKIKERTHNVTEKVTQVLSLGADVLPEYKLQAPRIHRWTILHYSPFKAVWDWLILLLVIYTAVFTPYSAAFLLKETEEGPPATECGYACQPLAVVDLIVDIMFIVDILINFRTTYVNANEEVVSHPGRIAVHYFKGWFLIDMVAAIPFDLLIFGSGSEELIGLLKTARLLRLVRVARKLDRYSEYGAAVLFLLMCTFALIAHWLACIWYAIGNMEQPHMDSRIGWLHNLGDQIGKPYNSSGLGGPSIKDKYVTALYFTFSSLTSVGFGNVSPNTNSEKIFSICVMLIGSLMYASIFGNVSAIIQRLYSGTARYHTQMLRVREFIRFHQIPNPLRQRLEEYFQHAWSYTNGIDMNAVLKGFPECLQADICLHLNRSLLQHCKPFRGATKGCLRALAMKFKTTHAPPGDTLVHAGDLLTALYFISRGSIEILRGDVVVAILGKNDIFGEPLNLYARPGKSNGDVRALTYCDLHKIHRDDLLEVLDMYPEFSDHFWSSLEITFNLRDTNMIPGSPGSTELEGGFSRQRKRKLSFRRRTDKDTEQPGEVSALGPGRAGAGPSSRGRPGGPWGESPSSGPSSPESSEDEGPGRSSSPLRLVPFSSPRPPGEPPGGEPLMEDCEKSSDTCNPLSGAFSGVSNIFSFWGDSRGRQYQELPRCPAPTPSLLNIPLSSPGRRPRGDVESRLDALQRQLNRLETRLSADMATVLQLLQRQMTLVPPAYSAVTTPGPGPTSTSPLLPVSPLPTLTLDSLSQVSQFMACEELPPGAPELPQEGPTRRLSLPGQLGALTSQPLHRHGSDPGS

For the compound `O=C1Cc2cc(CCN3CCN(c4nsc5ccccc45)CC3)c(Cl)cc2N1` [ZIPRASIDONE], the Ki was 4 nM in series [1] and 0.5 nM in series [2]. The Activity result in series [3] (human, hek293) is “Not Active”.
The compound `O=C(NC1CCc2cc(CCN3CCN(c4nsc5ccccc45)CC3)ccc21)C(F)(F)F` (centres undefined) had an Intrinsic activity in series [4] of 60%. The inhibition constant Ki was 1 nM in series [1], 0.3 nM in series [2], 8 nM in series [5] and 0.15 nM in series [6].
On to `O=C(NC1CCc2ccc(CCN3CCN(c4nsc5ccccc45)CC3)cc21)c1ccc(F)cc1` (centres undefined), for which the inhibition constant Ki in series [1] was found to be 66.7 nM; in series [2], 10.3 nM; in series [3], 78 nM; in series [5], 6 nM; in series [6], 2.45 nM.
The compound `NC1CCc2ccc(CCN3CCN(c4nsc5ccccc45)CC3)cc21` (centres undefined) gave an Intrinsic activity in series [4] of 60%. In addition, the inhibitory constant (Ki) was determined as 2 nM in series [1]; 2.72 nM in series [2]; 616 nM in series [3]; 21 nM in series [5]; 0.09 nM in series [6].
On to `CC(C)C(=O)NC1CCc2cc(CCN3CCN(c4nsc5ccccc45)CC3)ccc21` (centres undefined), for which the inhibition constant (Ki) in series [1] is 1 nM; in series [2], 0.49 nM; in series [3], 219 nM; in series [6], 0.65 nM. In series [7], this compound displayed an Activity of 17%.
`CC(=O)NC1CCc2cc(CCN3CCN(c4nsc5ccccc45)CC3)ccc21` (centres undefined) showed an Intrinsic activity in series [4] of 60%. Further, the Ki in series [1] worked out at 1.1 nM; in series [2] it was 3.18 nM; in series [3], 2200 nM; in series [5], 15 nM; in series [6], 0.33 nM.
For the compound `Cc1ccc(C(=O)NC2CCc3ccc(CCN4CCN(c5nsc6ccccc56)CC4)cc32)cc1` (centres undefined), the Ki in series [1] came to 28.1 nM; in series [2] it was 13.5 nM; in series [3] it was 194 nM; in series [5], 15 nM; in series [6] it was 3 nM.
Turning to `CCCC(=O)NC1CCc2cc(CCN3CCN(c4nsc5ccccc45)CC3)ccc21` (centres undefined), the Intrinsic activity in series [4] was 60%. Moreover, the Ki in series [1] came to 2 nM; in series [2] it was 0.9 nM; in series [3] it was 269 nM; in series [6], 0.5 nM. This compound registered an Activity in series [7] of 21%.
In series [4], `O=C(NC1CCc2cc(CCN3CCN(c4nsc5ccccc45)CC3)ccc21)c1cccnc1` (centres undefined) showed an Intrinsic activity of 60%. Moreover, the inhibition constant Ki in series [1] stood at 7.7 nM; in series [2], 17.4 nM; in series [3], 202 nM; in series [5], 5 nM; in series [6], 0.68 nM.
As for `O=C(NC1CCc2ccc(CCN3CCN(c4nsc5ccccc45)CC3)cc21)c1ccno1` (centres undefined), the Ki is 6.5 nM in series [1], 1.88 nM in series [2], 150 nM in series [3] and 0.08 nM in series [6].
`CCC(=O)NC1CCc2cc(CCN3CCN(c4nsc5ccccc45)CC3)ccc21` (centres undefined) yielded an Intrinsic activity in series [4] of 60%. For the same compound, the inhibition constant (Ki) in series [1] turned out to be 2 nM; in series [2], 0.45 nM; in series [3], 184 nM; in series [6], 0.25 nM. The compound further displayed an Activity in series [7] of 21%.
For `O=C(NC1CCc2ccc(CCN3CCN(c4nsc5ccccc45)CC3)cc21)c1cccnc1` (centres undefined), the Ki in series [1] worked out at 4.5 nM; in series [2], 3.31 nM; in series [3], 358 nM; in series [5] it was 6 nM; in series [6], 0.95 nM.
Regarding `O=C(NC1CCc2ccc(CCN3CCN(c4nsc5ccccc45)CC3)cc21)C1CC1` (centres undefined), in series [4], the Intrinsic activity worked out at 60%. The inhibition constant (Ki) in series [1] came to 12 nM; in series [2], 2.22 nM; in series [3], 35 nM; in series [5] it was 21 nM; in series [6] it was 0.3 nM.
`CCC(=O)NC1CCc2ccc(CCN3CCN(c4nsc5ccccc45)CC3)cc21` (centres undefined): the Ki was found to be 5 nM in series [1]; 3.03 nM in series [2]; 164 nM in series [3]; 34 nM in series [5]; 0.01 nM in series [6].
`O=C(NC1CCc2ccc(CCN3CCN(c4nsc5ccccc45)CC3)cc21)c1ccccc1` (centres undefined): the Ki in series [1] amounted to 41.8 nM; in series [2], 10.9 nM; in series [5], 22 nM; in series [6], 4.75 nM.
Consider `O=C(NC1CCc2ccc(CCN3CCN(c4nsc5ccccc45)CC3)cc21)c1ccc(Cl)cc1` (centres undefined), for which, in series [4], the Intrinsic activity amounted to 60%. For the same compound, the Ki in series [1] was 56 nM; in series [2], 5.64 nM; in series [3], 166 nM; in series [5], 5 nM; in series [6], 0.1 nM.
`O=C(NC1CCc2cc(CCN3CCN(c4nsc5ccccc45)CC3)ccc21)C1CC1` (centres undefined): the Ki in series [1] amounted to 2 nM; in series [2], 0.73 nM; in series [3], 137 nM; in series [6], 0.45 nM. Moreover, the Activity in series [7] is 27%.
`O=C(Cc1ccccc1)NC1CCc2ccc(CCN3CCN(c4nsc5ccccc45)CC3)cc21` (centres undefined): the Intrinsic activity in series [4] stood at 60%. Besides, the Ki in series [1] was determined as 20.9 nM; in series [2] it was 5.27 nM; in series [5], 26 nM; in series [6], 0.04 nM.
As for `O=C(NC1CCc2ccc(CCN3CCN(c4nsc5ccccc45)CC3)cc21)C(F)(F)F` (centres undefined), the Ki in series [1] was found to be 4.9 nM; in series [2] it was 1.92 nM; in series [3] it was 101 nM; in series [5], 10 nM.
For the compound `CCCC(=O)NC1CCc2ccc(CCN3CCN(c4nsc5ccccc45)CC3)cc21` (centres undefined), the Intrinsic activity in series [4] amounted to 60%. For the same compound, the inhibition constant (Ki) in series [1] came to 5.5 nM; in series [2], 3.96 nM; in series [5] it was 27 nM; in series [6], 0.45 nM.
The compound `CC(=O)NC1CCc2ccc(CCN3CCN(c4nsc5ccccc45)CC3)cc21` (centres undefined) gave an Intrinsic activity in series [4] of 60%. The inhibition constant (Ki) in series [1] was 7.5 nM; in series [2], 1.34 nM; in series [3] it was 885 nM; in series [5], 22 nM; in series [6], 0.01 nM.
Regarding `O=C(CCc1ccccc1)NC1CCc2ccc(CCN3CCN(c4nsc5ccccc45)CC3)cc21` (centres undefined), the Intrinsic activity in series [4] is 60%. For the same compound, the inhibition constant Ki stood at 37.2 nM in series [1], 10.3 nM in series [2], 33 nM in series [5] and 0.95 nM in series [6].
As for `CC(C)C(=O)NC1CCc2ccc(CCN3CCN(c4nsc5ccccc45)CC3)cc21` (centres undefined), the Ki in series [1] came to 12 nM; in series [2], 3.61 nM; in series [3], 278 nM; in series [5] it was 67 nM; in series [6], 0.75 nM.
The matching figures for `O=C(NC1CCc2ccc(CCN3CCN(c4nsc5ccccc45)CC3)cc21)c1ccco1` (centres undefined): 7.9 nM, 1.38 nM, 35 nM, 5 nM and 0.55 nM.
`O=C(NC1CCc2cc(CCN3CCN(c4nsc5ccccc45)CC3)ccc21)c1ccc(F)cc1` (centres undefined): the Intrinsic activity in series [4] amounted to 60%. In addition, the inhibitory constant (Ki) in series [1] worked out at 7.8 nM; in series [2], 15.6 nM; in series [3], 135 nM; in series [5], 10 nM; in series [6], 1.65 nM.

(Values after ChEMBL document CHEMBL1140829, “1-Aminoindanes as novel motif with potential atypical antipsychotic properties” (Bioorg Med Chem Lett, 2008).)
